Many of the other results were omitted from the sample, so hits are more common in it than they were.
XBP1 UPR activ = activators of adaptive XBP1 UPR arm, primary screen, cell-based, CHO-XBP1 luciferase reporter, luminescence, uHTS. activation, % at 20 µM. IRE1-XBP1 UPR activation; percent of tunicamycin response, DMSO as zero. 0.33% of 330,000 active. AID 463104, 2010;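 active means versus positive control, 20 µM dose yields 30% or more activation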
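Material: CHO cell line with stable XBP1 luciferase reporter; schedule: 16-18 h cell attachment at 37 °C, then 6 h compound exposure; signal: glow luminescence from Steady-Glo reagent; medium: serum-containing F12 medium, 10% FBS; benchmarks: tunicamycin 10 µg/mL and vehicle-only wells; read-out: percent activation relative to tunicamycin reference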
Tb MetRS inh = T. brucei MetRS inhibitors, primary screen, biochemical, luminescence. methionyl-tRNA synthetase (Trypanosoma brucei brucei). purified T. brucei MetRS, ATP depletion, Kinase-Glo luminescence. inhibition, % at 11.9 µM. 0.4% of 360,000 active. AID 624268, 2012;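 active means inhibition above a per-plate cutoff of the control wells' mean inhibition plus 3 SD, cut at about 5.5% in these data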
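Dosing: 11.9 µM single point; system: parasite MetRS enzyme; technique: luminescence of leftover ATP; times: 15 min enzyme-compound preincubation, 2 h reaction, 10 min detection, 25 °C; replicates: each compound tested once; read-out basis: percent inhibition relative to median high and low control wells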
CHOP UPR activ = activators of apoptotic CHOP UPR arm, primary screen, cell-based, CHO-CHOP luciferase reporter, luminescence, uHTS; UPR activation; percent of tunicamycin response over DMSO baseline; activation, % at 10 µM; 0.34% of 330,000 active;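 active means at 10 µM dose, activation of 40% or more, normalized to positive control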
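Test system: CHO CHOP reporter cells. Input: 500 CHO-CHOP cells per well. Medium: F12 with 10% FBS. Technique: luciferase luminescence. Measure: percent activation relative to tunicamycin control. Dosing: 10 µM compound, 0.5% DMSO. Timing: 16-18 h cell attachment, then 6 h compound exposure, 37 °C.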
CHOP inhibitor = inhibitors of CHOP promoter induction, primary screen, cell-based, unfolded protein response, luciferase reporter | inhibition, % at 10 µM | CHO-K1 CHOP-promoter luciferase, tunicamycin-induced, 15-18 h | 3.8% of 220,000 active;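 active means compounds that reduced the stress-induced luciferase reporter signal by more than about 70% of percent inhibition, limit read from the data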
V-ATPase pH = regulators of yeast V-ATPase proton pumping, primary screen, pHLuorin cytosolic pH fluorescence. S. cerevisiae. response, % at 10 µM. 0.37% of 350,000 active. AID 504577, 2011; in the data active means response mostly above about 7.3%, no sharp cut-off; inactive means mostly below about 5.4%; further: actives read high
CHOP inh conf = retest of CHOP induction inhibitors, confirmation, cell-based. shares compounds with CHOP inhibitor. CHO-CHOP promoter luciferase reporter, tunicamycin-induced, luminescence. inhibition, % at 10 µM. 45% of 2,100 active;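 active means mean of three repeat readings of reporter signal inhibition above a set limit, cut at about 70% in these data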
Large screens that a line does not name were inactive (follow-up assays come after a bar, where shown).

C[C@H](NC(=O)c1[nH]cnc1C(=O)Nc1ccc(CNC(=O)OC(C)(C)C)cc1)C(=O)OC(C)(C)C	CHOP inhibitor 98 | CHOP inh conf 78
C[C@H](NC(=O)c1ccco1)C(=O)Nc1ccc(C#N)cc1	none (no result: CHOP inhibitor)
CC(C)c1nnc(NC(=O)c2c(O)c3cccc4c3n(c2=O)CCC4)s1	CHOP inhibitor 104 | CHOP inh conf 109
Cc1cccc(NC(=O)CSc2nccn2Cc2ccco2)c1C	none (no result: CHOP inhibitor)
Cc1ccc(NC(c2ccccc2)c2nc3ccccc3[nH]c2=O)cc1 (stereo not drawn)	CHOP inhibitor 102 | CHOP inh conf inactive
CN1CCCC(C)(C(=O)Nc2ccc(-n3cccc3)cc2)C1 (stereo not drawn)	none (no result: XBP1 UPR activ, CHOP UPR activ, CHOP inhibitor, V-ATPase pH)
CCCCC1=CC2=C(c3ccco3)C(=O)C(C)(OC(=O)c3ccc(OC)cc3)C(=O)C2=CN1Cc1ccco1 (stereo not drawn)	CHOP inhibitor 102 | CHOP inh conf inactive
CC(C)C[C@H](NC(=O)OC(C)(C)C)c1nnc(SCC(=O)Nc2ccc(Br)cc2)o1	CHOP inhibitor 100 | CHOP inh conf 132
O=C(CCN1C(=O)C2C3CCC(C3)C2C1=O)OCC(=O)c1ccc(Cl)cc1 (stereo not drawn)	none (no result: CHOP inhibitor)
COc1ccc(CN2C(=O)CCCC2(C)c2nc3ccccc3[nH]2)cc1 (stereo not drawn)	none (no result: XBP1 UPR activ, CHOP UPR activ, CHOP inhibitor, V-ATPase pH)
CCC(=O)Nc1c(C#N)c2nc3ccccc3nc2n1-c1ccc(C)cc1	none (no result: XBP1 UPR activ, CHOP UPR activ, CHOP inhibitor)
N=C1/C(=C\c2coc3ccccc3c2=O)C(=O)N=C2SC(c3ccncc3)=NN12	CHOP inhibitor 102.1 | CHOP inh conf inactive
O=S1(=O)CC(N2CCSCC2)CN1Cc1cn(Cc2cccc(C(F)(F)F)c2)nn1 (stereo not drawn)	none (no result: XBP1 UPR activ, CHOP UPR activ, CHOP inhibitor, V-ATPase pH)
CC(C)(C)OC(=O)NCCc1nnc(S(=O)(=O)Cc2ccc(Cl)cc2Cl)o1	CHOP inhibitor 106 | CHOP inh conf 129
CCOc1ccc(/C=N/N2C(=O)C(CC(=O)Nc3ccc(F)cc3F)SC2=NC)cc1OC (stereo not drawn)	CHOP inhibitor 106 | CHOP inh conf inactive
O=C(NCCNC(=O)c1cc(OCC(F)(F)F)ccc1OCC(F)(F)F)Nc1cccc(C(F)(F)F)c1	CHOP inhibitor 104 | CHOP inh conf 101
CC(C)(C)OC(=O)NCCc1nnc(SCc2ccccc2Cl)o1	none
CCc1nnc(NC(=O)c2sc3nc4c(cc3c2N)CCCCC4)s1	none
COc1cc(C2C(C(C)=O)=C(O)C(=O)N2Cc2ccccc2)ccc1O (stereo not drawn)	none (no result: CHOP inhibitor)
O=C(C[n+]1cn(C(F)F)c2ccccc21)c1ccc(Br)cc1	CHOP inhibitor 100.6 | CHOP inh conf inactive
NC1=NC[C@H](Cc2ccc(O)cc2)N1CCc1cc(C(F)(F)F)cc(C(F)(F)F)c1	none
CN(c1ccccc1)C1CCCCC1NS(=O)(=O)c1ccc(Cl)cc1 (stereo not drawn)	CHOP inhibitor 96.2 | CHOP inh conf inactive
COC(=O)c1cccc(NC(=O)c2ccco2)c1	none
Cc1ccc(C)c(NC(=O)C(Sc2nnc(-c3cccs3)o2)c2ccccc2)c1 (stereo not drawn)	none (no result: XBP1 UPR activ, CHOP UPR activ)
Cc1cc(C)n(-c2nc(N(c3ccccc3)c3ccccc3)nc(-n3nc(C)cc3C)n2)n1	CHOP inhibitor 109 | CHOP inh conf 140
COC(=O)c1[nH]c2ccc(F)cc2c1NC(=O)Nc1ccc(OC)cc1	none
Cc1ccc(C2CN(C)C3(C(=O)Nc4ccccc43)C23COc2ccccc2C3=O)cc1 (stereo not drawn)	CHOP inhibitor 107 | CHOP inh conf 88
COc1cc2nc(=S)n3[nH]c(COc4ccccc4C)nc3c2cc1OC	none
S=C(NCCSCc1c(Cl)cccc1Cl)Nc1ccccc1	none
O=C(Nc1ccccn1)c1cc(-c2cccnc2)nc2ccc(Br)cc12	CHOP inhibitor 103 | CHOP inh conf inactive
COc1ccc(C(=O)COC(=O)c2cc(=O)c3ccccc3o2)cc1	none (no result: CHOP inhibitor)
Cn1c(=O)c([N+](=O)[O-])c(Cl)c2ccccc21	CHOP inhibitor 108, V-ATPase pH 32 (no result: XBP1 UPR activ, CHOP UPR activ) | CHOP inh conf 141
Cc1nc2ccc(C(=O)N(C)Cc3ccco3)cn2c1N(C)CC1CCCCC1	none (no result: XBP1 UPR activ, CHOP UPR activ, CHOP inhibitor, V-ATPase pH)
O=C1C(Cl)=C(Nc2ccccc2)C(=O)c2ccccc21	CHOP inhibitor 112 (no result: XBP1 UPR activ, CHOP UPR activ) | CHOP inh conf 127
CCn1c(C)nc2cc(-c3nnc(-c4c(-c5ccccc5)noc4C)o3)ccc21	CHOP inhibitor 102 | CHOP inh conf 85
Cc1ccc(C)c(OCC(=O)Nc2nonc2NC(=O)COc2cc(C)ccc2C)c1	CHOP inhibitor 101 | CHOP inh conf inactive
CC(C)(C)c1cc(CN2CCCC(O)C2)c(O)c(C(C)(C)C)c1 (stereo not drawn)	CHOP inhibitor 107 | CHOP inh conf 109
Clc1cccc(Cc2c(C3CCCCC3)nc3ccc(Cl)cn23)c1	none (no result: XBP1 UPR activ, CHOP UPR activ, CHOP inhibitor, V-ATPase pH)
Oc1cccc(/C=N/Nc2cc(N3CCOCC3)nc(N3CCOCC3)n2)c1	none
COC(=O)c1sc2nc(N3CCCCC3)c3c(c2c1N)CCCC3	none
CC(C)=CCc1c(O)cc2oc3c(CC=C(C)C)c(O)c(O)c(CC=C(C)C)c3c(=O)c2c1O	CHOP inhibitor 97 | CHOP inh conf 120
CCc1ccc(NC(=O)CSc2nc(N)c(NC(=O)c3ccc(F)c(F)c3)c(=O)[nH]2)cc1	none (no result: CHOP inhibitor)
Cc1ccc(S(=O)(=O)Nc2ccc(NC(=O)Nc3cccc(C(F)(F)F)c3)cc2)cc1	CHOP inhibitor 99 | CHOP inh conf 116
COc1ccc(OC)c(CCNC(=O)Cn2sc3nc(C)cc(C)c3c2=O)c1	CHOP inhibitor 98 (no result: Tb MetRS inh, V-ATPase pH) | CHOP inh conf inactive
COc1ccccc1-c1nnc(NC(=O)c2ccc(S(=O)(=O)N(C)Cc3ccccc3)cc2)o1	CHOP inhibitor 97 (no result: Tb MetRS inh, V-ATPase pH) | CHOP inh conf 97
O=C(Nc1cccc(Cl)c1)Nc1ccnc(-c2cccnc2)n1	CHOP inhibitor 105.1 | CHOP inh conf 105.0
CN(C)S(=O)(=O)c1ccc(C(=O)Nc2nnc(SCc3cccc4ccccc34)s2)cc1	CHOP inhibitor 103 (no result: V-ATPase pH) | CHOP inh conf inactive
COc1ccc(NC(=O)/C(Cl)=C(/Cl)S(=O)Cc2ccccc2Cl)cn1 (stereo not drawn)	CHOP inhibitor 110 (no result: Tb MetRS inh) | CHOP inh conf 120
O=C(N/N=C/c1ccsc1)c1cc2ccccc2o1	none (no result: CHOP inhibitor)
COCc1cc(C)nc(OCC(=O)N/N=C/c2ccco2)c1C#N	none
O=C(Nc1ccccc1Cl)c1cc(C2CCCCN2C(=O)c2cccs2)on1 (stereo not drawn)	none (no result: XBP1 UPR activ, CHOP UPR activ, CHOP inhibitor, V-ATPase pH)
COc1ccc(-c2nc(NC(=O)c3[nH]c(C)c(C(C)=O)c3C)sc2C)cc1	none
Cc1ccc(-n2ncc(Br)c(Br)c2=O)cc1	CHOP inhibitor 105 (no result: XBP1 UPR activ, CHOP UPR activ) | CHOP inh conf 121
CCC(C)c1ccc(O)c(NC(=O)c2cncc(Br)c2)c1 (stereo not drawn)	CHOP inhibitor 111 | CHOP inh conf 82
